In ChEMBL document CHEMBL5126630, “Optimization of the Prodrug Moiety of Remdesivir to Improve Lung Exposure/Selectivity and Enhance Anti-SARS-CoV-2 Activity” (J Med Chem, 2022):
The source made the active and inactive calls. No cut-off for these calls is given here.

Key:
[1] = Stability in human plasma assessed as half life; format: ADME, cell-free
[2] = Stability in human microsomes assessed as half life; format: ADME, Microsome
[3] = Stability in hamster plasma assessed as half life; format: ADME, cell-free, Cricetulus griseus; conditions: chinese hamster
[4] = Stability in hamster microsomes assessed as half life; format: ADME, Cricetulus griseus, Microsome; conditions: chinese hamster
[5] = Stability in mouse plasma assessed as half life; format: ADME, cell-free
[6] = Stability in mouse microsomes assessed as half life; format: ADME, Microsome
[7] = Drug metabolism in hamster lung assessed as NTP metabolite formation at 10 mg/kg, iv measured upto 24 hrs by LC-MS/MS analysis; format: ADME, organism-based, Cricetulus griseus; conditions: chinese hamster, in vivo
Method in brief: (§1)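 Female catheterized hamsters were dosed 10 mg/kg iv at 2 mg/mL; remdesivir was in 15% cyclodextrin at pH 3–3.5 and the prodrug in cyclodextrin or albumin. Two per group were sacrificed at 0.5–24 h. Tissues were homogenized in 70% methanol with internal standard. NTP was measured by ion-pairing LC-MS/MS (dimethylhexylamine/ammonium formate mobile phase), negative-ion MRM, against 10-point 5–5000 ng/mL standards. Exposure was reported as AUC.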

[8] = Drug metabolism in hamster spleen assessed as NTP metabolite formation at 10 mg/kg, iv measured upto 24 hrs by LC-MS/MS analysis; format: ADME, organism-based, Cricetulus griseus; conditions: chinese hamster, in vivo; method in brief: as §1
[9] = Drug metabolism in hamster blood assessed as NTP metabolite formation at 10 mg/kg, iv measured upto 24 hrs by LC-MS/MS analysis; format: ADME, organism-based, Cricetulus griseus; conditions: chinese hamster, in vivo; method in brief: as §1
[10] = test system: SARS-CoV-2; test: Antiviral activity against SARS-CoV-2 beta B.1.351 infected in African green monkey Vero E6 cells assessed as protection against virus-induced cytopathic effect incubated for 2 days by CellTiter-Glo assay; format: functional, organism-based; conditions: Severe acute respiratory syndrome coronavirus 2, beta B.1.351, Vero 76, 48 h
[11] = Drug metabolism in hamster lymph node assessed as NTP metabolite formation at 10 mg/kg, iv measured upto 24 hrs by LC-MS/MS analysis; format: ADME, organism-based, Cricetulus griseus; conditions: chinese hamster, in vivo; method in brief: as §1
[12] = Drug accumulation in hamster kidney at 10 mg/kg, iv measured upto 24 hrs by LC-MS/MS analysis; format: ADME, organism-based, Cricetulus griseus; conditions: chinese hamster, in vivo
Method in brief: (§2)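 Catheterized female hamsters received 10 mg/kg iv at 2 mg/mL. The remdesivir vehicle was 15% cyclodextrin at pH 3–3.5; the test prodrug was given in cyclodextrin or albumin formulation. Two animals per group were sacrificed at 0.5, 1, 4, 7 and 24 h. Tissues were homogenized in 5-fold 70% methanol with internal standard and supernatants analysed by LC-MS against 5–5000 ng/mL standard curves.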

[13] = Drug accumulation in hamster liver at 10 mg/kg, iv measured upto 24 hrs by LC-MS/MS analysis; format: ADME, organism-based, Cricetulus griseus; conditions: chinese hamster, in vivo; method in brief: as §2
[14] = Prodrug activation in human Calu-3 cells assessed as ALA release at 10 uM measured upto 12 hrs by LC-MS analysis; format: cell-based; conditions: calu-3, 12 h
Method in brief: (§3)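 Calu-3 cells (1–5 × 10^5/well) were cultured 12 h, then exposed to 10 μM drug at 37 °C for 2, 6 and 12 h (n = 3). Cells were detached with trypsin-EDTA, pelleted and washed three times with ice-cold PBS. Drug was extracted overnight at −20 °C in ice-cold 70% methanol, and supernatants were analysed by LC-MS.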

[15] = Prodrug activation in human Calu-3 cells assessed as NUC release at 10 uM measured upto 12 hrs by LC-MS analysis; format: cell-based; conditions: calu-3, 12 h; method in brief: as §3
[16] = Prodrug activation in human Calu-3 cells assessed as NTP release at 10 uM measured upto 12 hrs by LC-MS analysis; format: cell-based; conditions: calu-3, 12 h; method in brief: as §3
[17] = test system: SARS-CoV-2; test: Antiviral activity against SARS-CoV-2 infected in African green monkey Vero E6 cells assessed as protection against virus-induced cytopathic effect incubated for 2 days by CellTiter-Glo assay; format: functional, organism-based; conditions: Severe acute respiratory syndrome coronavirus 2, Vero 76, 48 h
[18] = test system: SARS-CoV-2; test: Antiviral activity against SARS-CoV-2 alpha B.1.1.7 infected in African green monkey Vero E6 cells assessed as protection against virus-induced cytopathic effect incubated for 2 days by CellTiter-Glo assay; format: functional, organism-based; conditions: Severe acute respiratory syndrome coronavirus 2, alpha B.1.1.7, Vero 76, 48 h
[19] = test system: SARS-CoV-2; test: Antiviral activity against SARS-CoV-2 gamma P.1 infected in African green monkey Vero E6 cells assessed as protection against virus-induced cytopathic effect incubated for 2 days by CellTiter-Glo assay; format: functional, organism-based; conditions: Severe acute respiratory syndrome coronavirus 2, gamma P.1, Vero 76, 48 h
[20] = test system: SARS-CoV-2; test: Antiviral activity against SARS-CoV-2 delta B.1.617.2 infected in African green monkey Vero E6 cells assessed as protection against virus-induced cytopathic effect incubated for 2 days by CellTiter-Glo assay; format: functional, organism-based; conditions: Severe acute respiratory syndrome coronavirus 2, delta B.1.617.2, Vero 76, 48 h
[21] = test system: Vero 76; test: Cytotoxicity against African green monkey Vero E6 cells at 10 uM; format: toxicity, cell-based; conditions: chlorocebus sabaeus, vero 76, 10 µM
[22] = test system: SARS-CoV-2; test: Antiviral activity against SARS-CoV-2 infected in African green monkey Vero E6 cells assessed as reduction in viral titer incubated for 2 days by CellTiter-Glo assay; format: functional, organism-based; conditions: Severe acute respiratory syndrome coronavirus 2; Vero 76; time 2.0 day

SMILES | half-life [1] | half-life [2] | half-life [3] | half-life [4] | half-life [5] | half-life [6] | Drug metabolism [7] | Drug metabolism [8] | Drug metabolism [9] | EC50 [10] | Drug metabolism [11] | Drug uptake [12] | Drug uptake [13] | Drug metabolism [14] | Drug metabolism [15] | Drug metabolism [16] | EC50 [17] | EC50 [18] | EC50 [19] | EC50 [20] | further results
CCCCC/C=C\C/C=C\CCCCCCCCOC(=O)[C@H](C)NP(=O)(OC[C@H]1O[C@@](C#N)(c2ccc3c(N)ncnn23)[C@H](O)[C@@H]1O)Oc1cccc2ccccc12 (stereo not given in full) | 286 min | 19.7 min | 271 min | 61.8 min | 3.44 min | 13.6 min |  |  |  |  |  |  |  |  |  |  |  |  |  |  | 
C[C@H](NP(=O)(OC[C@H]1O[C@@](C#N)(c2ccc3c(N)ncnn23)[C@H](O)[C@@H]1O)Oc1cccc2ccccc12)C(=O)OCc1ccccc1 (stereo not given in full) | 52.4 min | 1.05 min | 55.8 min | 0.46 min |  |  |  |  |  |  |  |  |  |  |  |  |  |  |  |  | 
CCCCCCCCCCCCOC(=O)[C@H](C)NP(=O)(OC[C@H]1O[C@@](C#N)(c2ccc3c(N)ncnn23)[C@H](O)[C@@H]1O)Oc1ccccc1 (stereo not given in full) | 47.1 min | 4.29 min | 71.2 min | 2.72 min |  |  |  |  |  |  |  |  |  |  |  |  |  |  |  |  | 
CCCCC/C=C\C/C=C\CCCCCCCCOC(=O)[C@H](C)NP(=O)(OC[C@H]1O[C@@](C#N)(c2ccc3c(N)ncnn23)[C@H](O)[C@@H]1O)Oc1ccccc1 (stereo not given in full) | 192 min | 8.33 min | 128 min | 16.2 min | 1.03 min | 8.65 min | Metabolite_Detected | Metabolite_Detected | Metabolite_Detected | 15.9 µM | Metabolite_Detected | 80% | 80% | Metabolite_Detected | Metabolite_Detected | Metabolite_Detected | 0.4 µM | 2.5 µM | 1.7 µM | 5.6 µM | Activity [21]: Non-Toxic; Activity [22]: Active
CCC(CC)COC(=O)[C@H](C)N[P@](=O)(OC[C@H]1O[C@@](C#N)(c2ccc3c(N)ncnn23)[C@H](O)[C@@H]1O)Oc1ccccc1 [REMDESIVIR] | 40.7 min | 0.86 min | 54.5 min | 0.48 min |  |  | Metabolite_Detected | Metabolite_Detected | Metabolite_Detected | 32 µM | Metabolite_Detected | 80% | 80% | Metabolite_Detected | Metabolite_Detected | Metabolite_Detected | 3.3 µM | 4.7 µM | 3.7 µM | 9.2 µM | Activity [21]: Non-Toxic; Activity [22]: Active
CCCCCCCCCCCCOC(=O)[C@H](C)NP(=O)(OC[C@H]1O[C@@](C#N)(c2ccc3c(N)ncnn23)[C@H](O)[C@@H]1O)Oc1cccc2ccccc12 (stereo not given in full) | 154 min | 6.11 min | 158 min | 3.49 min |  |  |  |  |  |  |  |  |  |  |  |  |  |  |  |  | 
